This note sets out measurements from ChEMBL document CHEMBL1250535, “Synthesis, anti-fungal and 1,3-β-D-glucan synthase inhibitory activities of caffeic and quinic acid derivatives” (Bioorg Med Chem, 2010).

Assay [1] has as its system Candida albicans. Nature of the assay: Antifungal activity against Candida albicans by NCCLS method. The class given is functional. In short, it runs like this: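 Broth dilution per NCCLS against Candida albicans NBRC 1594.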
Assay [2] has as its target T1, Beta-1,3-glucan synthase (Candida albicans, UniProt O13383).
T1 sequence (O13383 whole entry): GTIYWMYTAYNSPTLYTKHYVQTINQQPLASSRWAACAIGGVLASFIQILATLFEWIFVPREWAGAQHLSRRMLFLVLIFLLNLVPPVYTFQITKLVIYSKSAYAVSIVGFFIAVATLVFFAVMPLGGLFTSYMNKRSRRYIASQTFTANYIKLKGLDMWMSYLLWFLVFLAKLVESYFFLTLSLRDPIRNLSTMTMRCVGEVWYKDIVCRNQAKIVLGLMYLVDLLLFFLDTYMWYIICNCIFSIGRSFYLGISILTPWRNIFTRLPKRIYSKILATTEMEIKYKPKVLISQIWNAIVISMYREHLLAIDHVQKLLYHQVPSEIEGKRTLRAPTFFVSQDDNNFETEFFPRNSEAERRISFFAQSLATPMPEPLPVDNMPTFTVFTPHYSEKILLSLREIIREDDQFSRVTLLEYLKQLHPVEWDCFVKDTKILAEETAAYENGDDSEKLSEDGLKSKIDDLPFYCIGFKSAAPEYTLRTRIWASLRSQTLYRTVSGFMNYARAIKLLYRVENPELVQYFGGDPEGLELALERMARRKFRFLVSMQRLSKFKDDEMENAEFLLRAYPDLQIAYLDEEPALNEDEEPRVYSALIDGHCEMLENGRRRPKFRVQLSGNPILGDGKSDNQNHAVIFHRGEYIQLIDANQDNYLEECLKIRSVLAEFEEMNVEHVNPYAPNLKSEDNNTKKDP
Nature of the assay: Inhibition of Candida albicans 1,3 beta-D-glucan synthase. In short, it runs like this: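 Membrane-bound enzyme prepared from Candida albicans. Reaction mix: 50 mM Tris–HCl pH 7.5, 0.5 mM EDTA, 25 mM KF, GTPγS, 0.75% BSA, 5.0 mM UDP-Glc, with and without test compound. Started by adding enzyme, run 20 min at 30 °C, stopped by heating 10 min at 96 °C. Glucan formed quantified by a 1,3-β-D-glucan-dependent enzyme cascade (BGSTAR kit).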

Values after ≈ are worked out from the molar mass of the structure shown. Starred links: 1 amine or outer side, 2 acyl side, 3 side chain; linkers in the order of their positions; H or OH if unused. Positions of bridges follow the written chain, without caps; N, C: chain ends. Non-standard residues stand in square brackets, D forms with d. Residues, ends and D or L forms follow the SMILES beside them. *: point of attachment. Orn(4R-OH,5R-OH) = O=C([C@H](C[C@@H](O)[C@@H](O)N[*:3])N[*:1])[*:2]; hTyr(3S-OH,4S-OH) = N[C@H](C(=O)O)[C@H](O)[C@@H](O)c1ccc(O)cc1; Pro(3S-OH,4S-Me) = C[C@H]1CN[C@H](C(=O)O)[C@H]1O; Palmitoyl = CCCCCCCCCCCCCCCC(=O)*; Hyp = O=C(O)[C@@H]1C[C@@H](O)CN1 Bounds are passed on as bounds.

`CCCCCCCCOc1ccc(NC(=O)C(CCCNC(=O)OC(C)(C)C)NC(=O)/C=C/c2ccc(O)c(O)c2)cc1` (centres undefined) gave an MIC in assay [1] of 27 µM (≈ 16.1 µg/mL). In assay [2], this compound gave an IC50 of 52 µM.
For `CCCCCCCCOc1ccc(NC(=O)C(CCCN)NC(=O)[C@]2(O)C[C@@H](O)[C@@H](O)[C@H](O)C2)cc1` (some centres undefined), the MIC in assay [1] came to 16 µM (≈ 8.15 µg/mL). In assay [2], this compound registered an IC50 of 53 µM.
In assay [1], `CCCCCCCCOc1ccc(NC(=O)[C@]2(O)C[C@@H](O)[C@@H](O)[C@H](O)C2)cc1` registered a minimal inhibitory concentration (MIC) of 81 µM (≈ 32 µg/mL). In assay [2], the IC50 was greater than 81 µM.
In turn, `CCCCCCCCOc1ccc(NC(=O)C(NC(=O)[C@]2(O)C[C@@H](O)[C@@H](O)[C@H](O)C2)C(C)O)cc1` (some centres undefined) showed an MIC in assay [1] greater than 129 µM. The same compound returned an IC50 in assay [2] greater than 65 µM.
In turn, `CCCCCCCCOc1ccc(NC(=O)C(CC(=O)O)NC(=O)[C@]2(O)C[C@@H](O)[C@@H](O)[C@H](O)C2)cc1` (some centres undefined) came in with an MIC in assay [1] greater than 125 µM. This compound also gave an IC50 in assay [2] greater than 63 µM.
In assay [1], `CCCCCCCCOc1ccc(NC(=O)C(CCCN)NC(=O)/C=C/c2ccc(O)c(O)c2)cc1` (centres undefined) came in with an MIC of 4 µM (≈ 1.99 µg/mL). The compound also returned an IC50 in assay [2] of 22 µM.
Taken in the same sequence, the figures for `CCCCCCCCOc1ccc(NC(=O)/C=C/c2ccc(O)c(O)c2)cc1` were 84 µM (≈ 32.2 µg/mL) and greater than 84 µM.
The matching figures for `CCCCCCCCOc1ccc(NC(=O)C(NC(=O)/C=C/c2ccc(O)c(O)c2)C(C)O)cc1` (centres undefined): 8.3 µM (≈ 4.02 µg/mL) and greater than 66 µM.
Taken in the same sequence, the figures for `CCCCCCCCOc1ccc(NC(=O)C(CC(=O)O)NC(=O)/C=C/c2ccc(O)c(O)c2)cc1` (centres undefined) were 64 µM (≈ 31.9 µg/mL) and greater than 64 µM.
Take `CCCCCCCCOc1ccc(NC(=O)C(NC(=O)/C=C/c2ccc(O)c(O)c2)C(C)OC(C)(C)C)cc1` (centres undefined): the MIC in assay [1] amounted to 15 µM (≈ 8.11 µg/mL). The IC50 in assay [2] was 37 µM.
As to `CCCCCCCCOc1ccc(NC(=O)C(CC(=O)OC(C)(C)C)NC(=O)/C=C/c2ccc(O)c(O)c2)cc1` (centres undefined), the minimal inhibitory concentration (MIC) in assay [1] is 29 µM (≈ 16.1 µg/mL). Besides, the IC50 in assay [2] was 58 µM.
Taken in the same sequence, the figures for `CCCCCCCCOc1ccc(NC(=O)C(NC(=O)[C@]2(O)C[C@@H](O)[C@@H](O)[C@H](OC(=O)/C=C/c3ccc(O)c(O)c3)C2)C(C)O)cc1` (some centres undefined) were 12 µM (≈ 7.9 µg/mL) and greater than 49 µM.
In assay [1], `CCCCCCCCOc1ccc(NC(=O)C(CCCN)NC(=O)[C@]2(O)C[C@@H](O)[C@@H](O)[C@H](OC(=O)/C=C/c3ccc(O)c(O)c3)C2)cc1` (some centres undefined) displayed an MIC of 6 µM (≈ 4.03 µg/mL). Also, the IC50 in assay [2] was found to be 15 µM.
Taken in the same sequence, the figures for `CCCCCCCCOc1ccc(NC(=O)C(CC(=O)O)NC(=O)[C@]2(O)C[C@@H](O)[C@@H](O)[C@H](OC(=O)/C=C/c3ccc(O)c(O)c3)C2)cc1` (some centres undefined) were 48 µM (≈ 32.3 µg/mL) and greater than 48 µM.
Taken in the same sequence, the figures for `CCCCCCCCOc1ccc(NC(=O)[C@]2(O)C[C@@H](O)[C@@H](O)[C@H](OC(=O)/C=C/c3ccc(O)c(O)c3)C2)cc1` were 14 µM (≈ 7.81 µg/mL) and 41 µM.
For the compound `CCCCCCCCCCCCCCCC(=O)N[C@H]1C[C@@H](O)[C@@H](O)NC(=O)[C@@H]2[C@@H](O)[C@@H](C)CN2C(=O)[C@H]([C@@H](C)O)NC(=O)[C@H]([C@H](O)[C@@H](O)c2ccc(O)cc2)NC(=O)[C@@H]2C[C@@H](O)CN2C(=O)[C@H]([C@@H](C)O)NC1=O` [ACULEACIN A] (Palmitoyl-[Orn(4R-OH,5R-OH)]T[Hyp][hTyr(3S-OH,4S-OH)]T[Pro(3S-OH,4S-Me)]; lactam 1-C), in assay [1], the lowest concentration to inhibit growth (MIC) was 0.23 µM (≈ 0.238 µg/mL). Besides, half-maximal inhibition in assay [2] (IC50) was put at 8 µM.
Compound `O=C(/C=C/c1ccc(O)c(O)c1)O[C@@H]1C[C@](O)(C(=O)O)C[C@@H](O)[C@H]1O` [CHLOROGENIC ACID] displayed an MIC in assay [1] greater than 181 µM. This compound came in with a 50% inhibitory concentration (IC50) in assay [2] greater than 90 µM.
